Results taken from ChEMBL document CHEMBL4196014, “Highly convergent synthesis and antiviral activity of (E)-but-2-enyl nucleoside phosphonoamidates” (Eur J Med Chem, 2018).
The source made the active and inactive calls. The rule behind the calls is not given here.

Key:
Human alphaherpesvirus 1 [1] = test: Antiviral activity against thymidine kinase deficient acyclovir-resistant Human simplex virus 1 KOS infected in HEL cells assessed as reduction in viral cytopathic effect; format: functional, organism-based; conditions: Human alphaherpesvirus 1, KOS
How it was run: (§1)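 Confluent cell monolayers were infected with 100 CCID50 of virus (1 CCID50 is the dose infecting 50% of cultures) with test compound at varying concentrations (100, 20, … μM). CPE was scored once it was complete in untreated infected controls.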

[2] = tested on: Mammalian orthoreovirus 1; test: Antiviral activity against Reovirus-1 infected in African green monkey Vero cells assessed as reduction in viral cytopathic effect; format: functional, organism-based; how it was run: as §1
Human betaherpesvirus 5 [3] = test: Antiviral activity against Human cytomegalovirus Davis infected in HEL cells assessed as reduction in viral cytopathic effect; format: functional, organism-based; conditions: Human betaherpesvirus 5, Davis; how it was run: as §1
[4] = Cytotoxicity against HEL cells assessed as alteration of cell morphology by microscopic method; format: cell-based; conditions: human
How it was run: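 MCC is the lowest compound concentration giving a microscopically visible alteration of cell morphology.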

[5] = tested on: Respiratory syncytial virus; test: Antiviral activity against Respiratory syncytial virus infected in human HeLa cells assessed as reduction in viral cytopathic effect; format: functional, organism-based; how it was run: as §1
Human coronavirus 229E = test: Antiviral activity against Human coronavirus 229E infected in HEL cells assessed as reduction in viral cytopathic effect; format: functional, organism-based; how it was run: as §1
[6] = tested on: Vesicular stomatitis virus; test: Antiviral activity against Vesicular stomatitis virus infected in human HeLa cells assessed as reduction in viral cytopathic effect; format: functional, organism-based; how it was run: as §1
Coxsackievirus B4 [7] = test: Antiviral activity against Coxsackievirus B4 infected in African green monkey Vero cells assessed as reduction in viral cytopathic effect; format: functional, organism-based; how it was run: as §1
Coxsackievirus B4 [8] = test: Antiviral activity against Human coxsackievirus B4 infected in human HeLa cells assessed as reduction in viral cytopathic effect; format: functional, organism-based; how it was run: as §1
Human betaherpesvirus 5 [9] = test: Antiviral activity against Human cytomegalovirus AD169 infected in HEL cells assessed as reduction in viral cytopathic effect; format: functional, organism-based; conditions: Human betaherpesvirus 5, AD169, HEL; how it was run: as §1
Human alphaherpesvirus 3 [10] = test: Antiviral activity against thymidine kinase deficient Varicella zoster virus 07/1 infected in HEL cells assessed as reduction in viral plaque formation; format: functional, organism-based; conditions: Human alphaherpesvirus 3, 07/1, HEL
How it was run: (§2)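 Confluent cultures were inoculated with 20 PFU of virus with compound at varying concentrations (100, 20, … μM). Plaques were counted once plaque formation was complete in untreated infected controls.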

Influenza A virus H3N2 = test: Antiviral activity against Influenza A virus H3N2 infected in MDCK cells assessed as reduction in viral cytopathic effect; format: functional, organism-based
How it was run: (§3)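 Nearly confluent MDCK cultures were infected with 100 CCID50 of virus with compound at varying concentrations (100, 20, … μM). CPE was scored when complete in untreated infected controls.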

Sindbis virus = test: Antiviral activity against Sindbis virus infected in African green monkey Vero cells assessed as reduction in viral cytopathic effect; format: functional, organism-based; how it was run: as §1
Human respirovirus 3 = test: Antiviral activity against Human parainfluenza virus 3 infected in African green monkey Vero cells assessed as reduction in viral cytopathic effect; format: functional, organism-based; how it was run: as §1
Influenza A virus = test: Antiviral activity against Influenza A virus (H1N1) infected in MDCK cells assessed as reduction in viral cytopathic effect; format: functional, organism-based; how it was run: as §3
Human alphaherpesvirus 2 = test: Antiviral activity against Human simplex virus 2 G infected in HEL cells assessed as reduction in viral cytopathic effect; format: functional, organism-based; conditions: Human alphaherpesvirus 2, strain G; how it was run: as §1
Human alphaherpesvirus 1 [11] = test: Antiviral activity against Human simplex virus 1 KOS infected in HEL cells assessed as reduction in viral cytopathic effect; format: functional, organism-based; conditions: Human alphaherpesvirus 1, KOS; how it was run: as §1
Vaccinia virus = test: Antiviral activity against Vaccinia virus infected in HEL cells assessed as reduction in viral cytopathic effect; format: functional, organism-based; conditions: Orthopoxvirus vaccinia; how it was run: as §1
Influenza B virus = test: Antiviral activity against Influenza B virus infected in MDCK cells assessed as reduction in viral cytopathic effect; format: functional, organism-based; how it was run: as §3
[12] = tested on: Human immunodeficiency virus 1; test: Antiviral activity against Human immunodeficiency virus 1 LAV1 infected in primary human PBM cells after 6 days by reverse transcriptase activity-based assay; format: functional, organism-based
Human alphaherpesvirus 3 [13] = test: Antiviral activity against Varicella zoster virus Oka infected in HEL cells assessed as reduction in viral plaque formation; format: functional, organism-based; conditions: Human alphaherpesvirus 3, strain Oka vaccine; how it was run: as §2
HEL = test: Cytostatic activity against HEL cells after 3 days by Coulter counting method; format: cell-based; conditions: human, 72 h
How it was run: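 HEL cells were seeded at 5 × 10^3 cells/well and grown for 24 h, then given medium with graded compound concentrations. After 3 days at 37 °C, cells were counted with a Coulter counter.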

[14] = Selectivity index, ratio of CC50 for HEL cells to EC50 for Varicella zoster virus Oka infected in HEL cells; format: toxicity, cell-based; conditions: human, read-out: Ratio CC50/EC50
How it was run: (§4)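 SI is CC50 divided by EC50. CC50 comes from the 3-day HEL Coulter-counter growth assay. EC50 comes from the VZV plaque-reduction assay (20 PFU inoculum).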

[15] = Selectivity index, ratio of CC50 for HEL cells to EC50 for thymidine kinase deficient Varicella zoster virus 07/1 infected in HEL cells; format: toxicity, cell-based; conditions: human, read-out: Ratio CC50/EC50; how it was run: as §4

| SMILES | EC50 (Human alphaherpesvirus 1 [1]) [µM] | Activity [2] | EC50 (Human betaherpesvirus 5 [3]) [µM] | MCC [4] [µM] | Activity [5] | Activity [6] | Activity (Coxsackievirus B4 [7]) | Activity (Coxsackievirus B4 [8]) | EC50 (Human betaherpesvirus 5 [9]) [µM] | EC50 (Human alphaherpesvirus 3 [10]) [µM] | Activity (Influenza A virus H3N2) | Activity (Sindbis virus) | Activity (Human respirovirus 3) | Activity (Influenza A virus) | EC50 (Human alphaherpesvirus 2) [µM] | EC50 (Human alphaherpesvirus 1 [11]) [µM] | EC50 (Vaccinia virus) [µM] | Activity (Influenza B virus) | Activity [12] | CC50 (HEL) [µM] | further results |
| --- | --- | --- | --- | --- | --- | --- | --- | --- | --- | --- | --- | --- | --- | --- | --- | --- | --- | --- | --- | --- | --- |
| C[C@H](NP(=O)(C/C=C/Cn1cc(F)c(=O)[nH]c1=O)Oc1ccccc1)C(=O)OCc1ccccc1 (some centres not stated) | 79 | inactive | > 20 | ≥ 100 | inactive | inactive | inactive | inactive | > 20 | > 100 | inactive | inactive | inactive | inactive | > 100 | > 100 | > 100 | inactive | inactive |  | EC50 (Human coronavirus 229E): 45 µM; EC50 (Human alphaherpesvirus 3 [13]): > 100 µM |
| Nc1ccn(C[C@@H](CO)OCP(=O)(O)O)c(=O)n1 [CIDOFOVIR] | 4.6 |  |  | > 300 |  |  |  |  |  |  |  |  |  |  | 4.1 | 6.5 | 21.3 |  |  | > 300 |  |
| CCCCCCCCCCCCCCCOCCCOP(=O)(C/C=C/Cn1cc(C)c(=O)[nH]c1=O)OCOC(=O)OC(C)C (configuration not stated) | > 152 | inactive | > 6 | 30 | inactive | inactive | inactive | inactive | > 6 | > 6 | inactive | inactive | inactive | inactive | > 152 | > 152 |  | inactive | inactive | 14.7 | EC50 (Human alphaherpesvirus 3 [13]): > 6 µM |
| Nc1nc2c(ncn2COCCO)c(=O)[nH]1 [ACYCLOVIR] | 94 |  |  | > 440 |  |  |  |  |  |  |  |  |  |  | 0.7 | 1.2 | > 250 |  |  | > 440 |  |
| Cc1cn(C/C=C/CP(=O)(OCOC(=O)C(C)(C)C)OCOC(=O)C(C)(C)C)c(=O)[nH]c1=O |  | inactive | > 41 | ≥ 100 | inactive | inactive | inactive | inactive | > 41 | 0.43 | inactive | inactive | inactive | inactive | 6.5 |  | 30.7 | inactive | inactive | 36.4 | selectivity ratio [14]: 19; selectivity ratio [15]: 85; EC50 (Human alphaherpesvirus 3 [13]): 1.91 µM |
| Nc1nc(O)c2ncn(COC(CO)CO)c2n1 [GANCICLOVIR] |  |  | 4.05 | ≥ 350 |  |  |  |  | 5.63 |  |  |  |  |  |  |  |  |  |  | > 350 |  |
| C[C@H](NP(=O)(C/C=C/Cn1cc(Cl)c(=O)[nH]c1=O)Oc1ccccc1)C(=O)OCc1ccccc1 (some centres not stated) | 24 | inactive | > 20 | ≥ 100 | inactive | inactive | inactive | inactive | > 20 | 20 | inactive | inactive | inactive | inactive | 40 | 43 | > 100 | inactive | inactive |  | EC50 (Human coronavirus 229E): 8.9 µM; EC50 (Human alphaherpesvirus 3 [13]): 44.7 µM |
| O=c1[nH]c(=O)n([C@H]2C[C@H](O)[C@@H](CO)O2)cc1/C=C/Br [BRIVUDINE] | 420 |  |  | > 300 |  |  |  |  |  | ≥ 93.8 |  |  |  |  | 169 | 0.081 | 10.8 |  |  | > 300 | selectivity ratio [14]: > 21400; selectivity ratio [15]: > 3 |
| CCCCCCCCCCCCCCCOCCCOP(=O)(O)C/C=C/Cn1cc(C)c(=O)[nH]c1=O | > 37 | inactive | 13.5 | 184 | inactive | inactive | inactive | inactive | > 39 | 20.5 | inactive | inactive | inactive | inactive | > 37 | > 37 | > 37 | inactive | inactive | 76 | EC50 (Human alphaherpesvirus 3 [13]): 19.4 µM |
| Cc1cn(C/C=C/CP(=O)(OCOC(=O)C(C)C)OCOC(=O)C(C)C)c(=O)[nH]c1=O | 2.8 | inactive | 83 | > 200 | inactive | inactive | inactive | inactive | 102 | 0.45 | inactive | inactive | inactive | inactive | 6.1 | 4.2 | > 200 | inactive | inactive | 36 | selectivity ratio [14]: 29; selectivity ratio [15]: 80; EC50 (Human alphaherpesvirus 3 [13]): 1.26 µM |
